Most compounds without a hit are left out; they make up all but 4.7% or so of the library.
MrgX1 agonist = agonists of human MrgX1 receptor; 310,000 compounds, 0.44% hits; B-score at 10 µM; Q96LB2; MrgX1-HEK293 cells, Fluo-4 calcium fluorescence, agonist mode; active compounds read high; AID 588627;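 active = calcium response B-score plate-corrected fluorescence ratio at least 3 library SD, with starting fluorescence B-score inside 5 SD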
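Material: HEK293 cells stably expressing human MrgX1 receptor | Quantity: 15,000 cells per well | Times: Cells plated overnight, dye loaded 0.5 h 37 °C, 0.5 h room temperature | Measured by: Kinetic Fluo-4 NW fluorescence of intracellular calcium | Control set: Positive and negative controls per plate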
RGS4 block = human RGS4 inhibition. P49798. HEK293 M3R/RGS4 inducible, Fluo-4 calcium flux; active compounds read high; triggered by carbachol at its EC20. B-score at 10 µM. 310,000 compounds, 0.45% hits. AID 463165;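 active = B-score, a plate-corrected calcium signal, over three deviations above library mean, with baseline fluorescence within five deviations of library mean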;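 also: RGS4 expression induced by doxycycline in cells with stable M3 receptor; B-score is computed from the integrated fluorescence ratio over baseline after carbachol; higher B-score means a larger calcium signal and so more RGS4 inhibition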
KCC2 mod = modulators of human KCC2 chloride dependent transport. Q9H2X9. KCC2 cells, thallium flux FluoZin-2 fluorescence. B-score of Tl+ flux slope (higher = more flux/activation; lower = inhibition) at 10 µM. 190,000 compounds, 2.2% hits;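 active = thallium flux slope and its plate-corrected score both differing from the plate sample mean at a set confidence after two filtering rounds, in either direction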;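 also: slope of fluorescence scaled to starting intensity during 10 to 20 s after thallium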
Target sequence (Q9H2X9 whole entry, looked up): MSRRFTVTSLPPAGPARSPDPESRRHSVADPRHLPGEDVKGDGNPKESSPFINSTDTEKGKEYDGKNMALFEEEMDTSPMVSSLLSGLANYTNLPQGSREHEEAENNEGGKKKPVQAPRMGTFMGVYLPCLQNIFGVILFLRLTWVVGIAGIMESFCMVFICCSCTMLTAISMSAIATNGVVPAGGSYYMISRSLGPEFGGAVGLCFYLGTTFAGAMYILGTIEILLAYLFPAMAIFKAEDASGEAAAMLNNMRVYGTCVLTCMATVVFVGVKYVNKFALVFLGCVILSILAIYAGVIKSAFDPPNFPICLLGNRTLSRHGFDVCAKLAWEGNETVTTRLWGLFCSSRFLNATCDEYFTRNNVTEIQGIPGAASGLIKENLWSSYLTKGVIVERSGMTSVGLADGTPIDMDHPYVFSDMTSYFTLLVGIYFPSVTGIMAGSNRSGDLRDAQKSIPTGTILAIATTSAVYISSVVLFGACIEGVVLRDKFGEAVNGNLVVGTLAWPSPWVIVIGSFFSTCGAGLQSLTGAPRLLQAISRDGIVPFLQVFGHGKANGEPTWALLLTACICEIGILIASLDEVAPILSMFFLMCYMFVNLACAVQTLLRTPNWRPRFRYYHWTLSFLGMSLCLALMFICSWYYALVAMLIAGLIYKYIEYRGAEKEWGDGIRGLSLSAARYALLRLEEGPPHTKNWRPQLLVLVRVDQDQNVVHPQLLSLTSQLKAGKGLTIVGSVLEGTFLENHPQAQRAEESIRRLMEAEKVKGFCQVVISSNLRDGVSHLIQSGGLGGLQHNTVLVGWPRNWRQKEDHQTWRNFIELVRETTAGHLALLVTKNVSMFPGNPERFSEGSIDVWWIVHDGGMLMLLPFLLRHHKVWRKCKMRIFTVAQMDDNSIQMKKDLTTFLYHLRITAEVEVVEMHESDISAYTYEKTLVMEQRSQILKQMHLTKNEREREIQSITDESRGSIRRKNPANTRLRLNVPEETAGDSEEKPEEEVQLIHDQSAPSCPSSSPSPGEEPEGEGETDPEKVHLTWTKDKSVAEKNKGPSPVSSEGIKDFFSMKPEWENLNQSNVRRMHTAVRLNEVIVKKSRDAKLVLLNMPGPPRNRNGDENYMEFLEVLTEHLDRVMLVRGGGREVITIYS
RGS4 act = RGS4 potentiation or activation; HEK293 M3R/inducible RGS4, carbachol calcium flux Fluo4; active compounds read low; B-score at 10 µM; 310,000 compounds, 0.92% hits;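 active = B-score of the integrated calcium signal more than 4 SD below the library mean, with starting fluorescence not abnormally high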;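 also: negative B-score means reduced calcium response which marks RGS4 activation or potentiation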
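Reagent: ECmax carbachol challenge; Test system: M3R-expressing HEK293 line, RGS4 induced by doxycycline; Schedule: overnight RGS4 induction, 30 min dye load 37 °C, 20 min compound RT; Detection: calcium dye Fluo4 fluorescence; Read-out: Agonist-evoked peak-minus-minimum fluorescence over baseline, integrated ratio, B score.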
MrgX1 allo act = human MrgX1 positive allosteric modulation, primary screen | Q96LB2 | MrgX1-HEK293, Fluo-4 calcium flux, FDSS; active compounds read high | B-score at 10 µM | 310,000 compounds, 0.63% hits | AID 588675;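 active = plate-corrected calcium response at least 3 library SD above typical, normal starting fluorescence, not activating the receptor alone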;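 also: compound read alongside a low EC10 to EC30 dose of BAM8-22 agonist; peak minus trough fluorescence over baseline measured at the second addition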
MrgX1 antag = blocks BAM8-22 activation of human MrgX1 receptor. 310,000 compounds, 1.3% hits. B-score at 10 µM. MRGX1-HEK293 calcium flux, Fluo-4, BAM8-22 antagonism; active compounds read low. Q96LB2. AID 588676;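 active = calcium-response B-score plate-corrected more than 3 library SD below zero, starting fluorescence within 5 deviations, no agonist response on first addition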;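 also: peak minus trough fluorescence over baseline after final BAM8-22 challenge near maximal dose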
MrgX1 PAM conf = human MrgX1 positive allosteric modulation, re-confirmation | shares compounds with MrgX1 allo act | MrgX1-HEK293, Fluo-4 calcium fluorescence, FDSS | activation (ratio percentage), % at 10 µM | 1,200 compounds, 13% hits;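 active = ratio at least 3 SD above the weak peptide control, stable starting fluorescence, no direct agonism earlier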;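 also: compound followed by low BAM8-22 agonist challenge near EC20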
HEK293 Ca flux = counter-screen for MrgX1 antagonists: effect in parental HEK293 cells. shares compounds with MrgX1 antag. Fluo-4 calcium fluorescence, FDSS. fluorescence ratio F(max-min)/F0 at 10 µM. 4,000 compounds, 2% hits. AID 624111;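 active = duplicate-averaged calcium fluorescence ratio at least three times the standard deviation of buffer wells, a nonspecific response in parental cells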
HEK293 Ca counter = counter-screen for MrgX1 allosteric activators: effect in parental HEK293 cells; AID 624114; parental HEK293 calcium flux, Fluo-4 fluorescence ratio; active compounds read high; fluorescence ratio F(max-min)/F0 at 10 µM; shares compounds with MrgX1 antag; 4,000 compounds, 0.4% hits;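 active = calcium fluorescence ratio, averaged over duplicates, at least 3 SD of the buffer-well ratio, meaning a nonspecific response in receptor-free cells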;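 also: untransfected parental HEK293 lacking MrgX1 used as counterscreen for MrgX1 allosteric activators; fluorescence change taken during the second addition on a kinetic imager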
HEK293 Ca cntr2 = counter-screen for MrgX1 activators: effect in parental HEK293 cells. AID 624115. fluorescence ratio F(max-min)/F0 at 10 µM. 4,000 compounds, 8.7% hits. shares compounds with MrgX1 antag. Fluo-4 calcium fluorescence (FDSS); active compounds read high;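 active = calcium fluorescence ratio at least three times the spread of buffer wells, meaning a non-specific response in parental cells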
A number is an active result; - = inactive; . = no result given.

SMILES | MrgX1 agonist | RGS4 block | KCC2 mod | RGS4 act | MrgX1 allo act | MrgX1 antag | MrgX1 PAM conf | HEK293 Ca flux | HEK293 Ca counter | HEK293 Ca cntr2
Cc1ccc2nc(Cl)c(-c3ccccc3)cc2c1 | - | - | . | - | 8.3 | - | - | - | - | -
COC(=O)c1c(-c2ccc(F)cc2)csc1NC(=O)c1ccco1 | - | - | - | - | 22 | - | 22% | - | - | -
Cc1[nH][nH]c(=O)c1C(c1ccc(-c2cccc(C(=O)O)c2)o1)c1c(C)[nH][nH]c1=O | - | - | - | - | - | - | . | . | . | .
Cc1ccc(-c2nnc(SCC(=O)N(C)C)nc2-c2ccc(C)cc2)cc1 | - | - | . | - | - | - | . | . | . | .
O=C(CSc1nc(O)cc(=O)n1-c1ccccc1)Nc1nc2ccccc2s1 | - | - | - | - | - | - | . | . | . | .
CN1CCN(C(=O)/C(=C/c2cn(S(=O)(=O)N(C)C)c3ccccc23)NC(=O)c2ccccc2)CC1 | - | - | . | - | - | - | . | . | . | .
CNNC(=S)Nc1ccc(Cl)cc1 | - | - | - | - | - | - | . | . | . | .
CCCCCCn1c(C(C)NC(=O)c2ccco2)nc2ccccc21 (centres undefined) | - | - | - | - | 18 | - | - | - | - | -
CC(NC(=O)C1CCN(S(=O)(=O)c2ccc3c(c2)NC(=O)CO3)CC1)c1ccccc1 (centres undefined) | - | - | . | - | - | - | . | . | . | .
Cc1cccc(C)c1NC(=O)CN(C)C(=O)c1cccc(S(=O)(=O)N2CCN(c3ccc(F)cc3)CC2)c1 | - | - | . | - | 9 | - | - | - | - | -
COc1ccc(CCNC(=O)[C@H](CC(C)C)NC(=O)N2CCn3c2nc2ccccc23)cc1OC | - | - | . | - | - | - | . | . | . | .
OC(CCN1CCCCC1)(c1ccccc1)C1C[C@@H]2C=C[C@H]1C2 (some centres undefined) | - | . | . | . | 6.5 | - | - | - | - | -
Cc1ccc(S(=O)(=O)N/N=C/c2cccc3nccnc23)cc1 | - | - | . | - | 20 | - | - | - | - | -
COc1cc2c(cc1OC)-c1cc(Nc3cccc(F)c3)nc(=O)n1CC2 | . | - | . | - | . | . | . | . | . | .
CCOC(=O)Cc1csc(NC(=O)c2cc3ccccc3o2)n1 | - | - | - | - | 6.8 | - | - | - | - | -
O=C(O)c1ccc2c(=O)n3c(nc2c1)/C(=C/c1ccccc1Br)CC3 | - | - | . | - | - | - | . | . | . | .
N=C1/C(=C\c2ccc(Br)o2)C(=O)N=C2SC(CC(=O)N3CCOCC3)=NN12 | - | - | . | - | - | - | . | . | . | .
C[C@H](NC(=O)c1ccccc1Cl)C(=O)NCCc1ccc(S(N)(=O)=O)cc1 | - | - | . | - | - | - | . | . | . | .
Cc1ccccc1NC(=O)c1cc(S(=O)(=O)N2CCOCC2)cn1C | - | - | . | - | - | - | . | . | . | .
Cn1c(=O)c2c(nc(N3CCCCCC3)n2Cc2cccc3ccccc23)n(C)c1=O | - | - | - | - | 7.5 | - | - | - | 51 | -
c1ccc2c(NCCCN3CCOCC3)c3ccccc3nc2c1 | - | . | - | . | - | - | . | . | . | .
O=C(Nc1nc2c(F)cc(F)cc2s1)c1ccco1 | - | - | . | - | 16 | - | - | - | - | -
CCOC(=O)N1CCN(c2cc(=O)n(-c3cccc(C)c3)c(=O)[nH]2)CC1 | - | - | - | - | 11 | - | - | - | - | -
CCOC(=O)C(Cc1ccccc1)C(=O)NCc1cccnc1 (centres undefined) | - | - | . | - | 14 | - | - | - | - | -

Assay outcomes (PubChem)
